Activity calls are given as the source filed them. The calls are words filed in the database; no cut-off is given here.
Key:
[1] = tested on: Echinochloa crus-galli; assay: Pre-emergence herbicidal activity against Echinochloa crus-galli (barnyard grass); type: functional, organism-based
[2] = tested on: Tetranychus cinnabarinus; assay: Insecticidal activity against Tetranychus cinnabarinus (carmine spider mite); type: functional, organism-based
[3] = tested on: Oryza sativa; assay: Post-emergence herbicidal activity against Oryza sativa (rice); type: functional, organism-based
[4] = tested on: Culex pipiens pallens; assay: Insecticidal activity against Culex pipiens pallens (mosquito) at 3 to 5 ppm; type: functional, organism-based
[5] = tested on: Avena sativa; assay: Pre-emergence herbicidal activity against Avena sativa; type: functional, organism-based
[6] = tested on: Avena sativa; assay: Herbicidal activity against Avena sativa under paddy conditions; type: functional, organism-based
[7] = tested on: Schoenoplectus acutus; assay: Herbicidal activity against Schoenoplectus acutus (hardstem bulrush) under paddy conditions; type: functional, organism-based
[8] = tested on: Avena sativa; assay: Post-emergence herbicidal activity against Avena sativa; type: functional, organism-based
[9] = tested on: Schoenoplectus acutus; assay: Pre-emergence herbicidal activity against Schoenoplectus acutus (hardstem bulrush); type: functional, organism-based
[10] = tested on: Oryza sativa; assay: Pre-emergence herbicidal activity against Oryza sativa (rice); type: functional, organism-based
[11] = tested on: Spodoptera litura; assay: Insecticidal activity against Spodoptera litura; type: functional, organism-based
[12] = tested on: Sagittaria latifolia; assay: Post-emergence herbicidal activity against Sagittaria latifolia (broadleaf arrowhead); type: functional, organism-based
[13] = tested on: Helminthosporium; assay: Fungicidal activity against Helminthosporium oryzae at 500 ppm after 7 days by poisoned food technique; type: functional; details: 168 h, read-out: GI
Method in brief: (§1)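 Cultures kept on potato dextrose agar. Each compound, dissolved in acetone, was added to potato dextrose agar at a final 500 ppm (w/v) (poisoned food technique). A disc cut from the periphery of a seven-day-old culture was inoculated onto each set. Control sets held potato dextrose agar only. The read-out is percentage inhibition of fungal growth relative to control.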

[14] = tested on: Musca domestica; assay: Insecticidal activity against Musca domestica (house fly); type: functional, organism-based
[15] = tested on: Convolvulaceae; assay: Herbicidal activity against Convolvulaceae (morning glory family) under paddy conditions; type: functional, organism-based
[16] = tested on: Echinochloa crus-galli; assay: Post-emergence herbicidal activity against Echinochloa crus-galli (barnyard grass); type: functional, organism-based
[17] = tested on: Convolvulaceae; assay: Pre-emergence herbicidal activity against Convolvulaceae (morning glory family); type: functional, organism-based
[18] = tested on: Sagittaria latifolia; assay: Herbicidal activity against Sagittaria latifolia (broadleaf arrowhead) under paddy conditions; type: functional, organism-based
[19] = tested on: Schoenoplectus acutus; assay: Post-emergence herbicidal activity against Schoenoplectus acutus (hardstem bulrush); type: functional, organism-based
[20] = tested on: Convolvulaceae; assay: Post-emergence herbicidal activity against Convolvulaceae (morning glory family); type: functional, organism-based
[21] = tested on: Oryza sativa; assay: Herbicidal activity against Oryza sativa (rice) under paddy conditions; type: functional, organism-based
[22] = tested on: Abutilon theophrasti; assay: Pre-emergence herbicidal activity against Abutilon theophrasti (velvetleaf); type: functional, organism-based
[23] = tested on: Rhizoctonia solani; assay: Fungicidal activity against Rhizoctonia solani at 500 ppm after 7 days by poisoned food technique; type: functional; details: 168 h, read-out: GI; method in brief: as §1
[24] = tested on: Echinochloa crus-galli; assay: Herbicidal activity against Echinochloa crus-galli (barnyard grass) under paddy conditions; type: functional, organism-based
[25] = tested on: Sagittaria latifolia; assay: Pre-emergence herbicidal activity against Sagittaria latifolia (broadleaf arrowhead); type: functional, organism-based
[26] = tested on: Abutilon theophrasti; assay: Post-emergence herbicidal activity against Abutilon theophrasti (velvetleaf); type: functional, organism-based

| Structure (SMILES) | Activity [1] | Activity [2] | Activity [3] | Activity [4] | Activity [5] | Activity [6] | Activity [7] | Activity [8] | Activity [9] | Activity [10] | Activity [11] | Activity [12] | inhibition of growth at 500 ppm [13] [%] | Activity [14] | Activity [15] | Activity [16] | Activity [17] | Activity [18] | Activity [19] | Activity [20] | also measured |
| --- | --- | --- | --- | --- | --- | --- | --- | --- | --- | --- | --- | --- | --- | --- | --- | --- | --- | --- | --- | --- | --- |
| Cc1ccc2[nH]c(CSc3nnc(-c4ccccc4)o3)nc2c1 | inactive | inactive | inactive | Active | inactive | inactive | inactive | inactive | inactive | inactive | inactive | inactive | 65.3 | inactive | inactive | inactive | inactive | inactive | inactive | inactive | Activity [21]: inactive; Activity [22]: inactive; inhibition of growth at 500 ppm [23]: 61.3%; Activity [24]: inactive; Activity [25]: inactive; Activity [26]: inactive |
| Cc1ccc2[nH]c(CSc3nnc(-c4ccccc4)s3)nc2c1 | inactive | inactive | inactive | Active | inactive | inactive | inactive | inactive | inactive | inactive | inactive | inactive | 71.3 | inactive | inactive | inactive | inactive | inactive | inactive | inactive | Activity [21]: inactive; Activity [22]: inactive; inhibition of growth at 500 ppm [23]: 64.5%; Activity [24]: inactive; Activity [25]: inactive; Activity [26]: inactive |
| Nn1c(SCc2nc3ccccc3[nH]2)nnc1-c1ccncc1 | inactive | inactive | inactive | Active | inactive | inactive | inactive | inactive | inactive | inactive | inactive | inactive | 30 | inactive | inactive | inactive | inactive | inactive | inactive | inactive | Activity [21]: inactive; Activity [22]: inactive; inhibition of growth at 500 ppm [23]: 29.3%; Activity [24]: inactive; Activity [25]: inactive; Activity [26]: inactive |
| Nn1c(SCc2nc3ccccc3[nH]2)nnc1-c1ccccc1Cl | inactive | inactive | inactive | Active | inactive | inactive | inactive | inactive | inactive | inactive | inactive | inactive | 52.3 | inactive | inactive | inactive | inactive | inactive | inactive | inactive | Activity [21]: inactive; Activity [22]: inactive; inhibition of growth at 500 ppm [23]: 39.8%; Activity [24]: inactive; Activity [25]: inactive; Activity [26]: inactive |
| Clc1ccc(-c2nnc(SCc3nc4ccccc4[nH]3)s2)cc1 | inactive | inactive | inactive | Active | inactive | inactive | inactive | inactive | inactive | inactive | inactive | inactive | 52.5 | inactive | inactive | inactive | inactive | inactive | inactive | inactive | Activity [21]: inactive; Activity [22]: inactive; inhibition of growth at 500 ppm [23]: 39%; Activity [24]: inactive; Activity [25]: inactive; Activity [26]: inactive |
| Cc1ccc2[nH]c(CSc3nnc(-c4ccc(Cl)cc4)o3)nc2c1 | inactive | inactive | inactive | Active | inactive | inactive | inactive | inactive | inactive | inactive | inactive | inactive | 100 | inactive | inactive | inactive | inactive | inactive | inactive | inactive | Activity [21]: inactive; Activity [22]: inactive; inhibition of growth at 500 ppm [23]: 100%; Activity [24]: inactive; Activity [25]: inactive; Activity [26]: inactive |

Reference: ChEMBL document CHEMBL3046353, “Synthesis and fungicidal activity of some 5-membered heterocyclic derivatives containing benzimidazoles” (1993)
